Data set [1] deals with HeLa. The data set is described as follows: Cytotoxicity against human HeLa cells assessed as cell viability after 5 days by cell viability analyzer. Conditions: 120 h. It is filed as functional, cell-based. The method, boiled down:
(§1)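 Cells were grown in DMEM with 10% FBS, 4 mM glutamine, 1 mM sodium pyruvate, penicillin/streptomycin and amphotericin at 37 °C under 5% CO2, then seeded at 20,000 per well. They were exposed to five doses from 0.01 to 10 μM for 5 days, with DMSO vehicle as control. Viable cells were counted, and % viability was calculated as treated/vehicle. IC50 was taken from dose-response curves over three independent experiments.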

In data set [2] the test system is MDA-MB-231. Description: Cytotoxicity against human MDA-MB-231 cells assessed as cell viability after 5 days by cell viability analyzer. It is filed as functional, cell-based. The settings on record: MDA-MB-231, 120 h. Put shortly:
as §1

The subject of data set [3] is MCF10. The data set is described as follows: Cytotoxicity against human MCF10 cells at 1 to 10 uM. It is filed as cell-based. The settings on record: mcf10, 10 µM.
Data set [4] deals with MDA-MB-231. The data set is described as follows: Ratio of chlorambucil IC50 to compound IC50 for human MDA-MB-231 cells assessed as cell viability after 5 days by cell viability analyzer. It is filed as functional. Put shortly:
(§2)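 Cells grown in DMEM with 10% FBS, 4 mM glutamine, 1 mM sodium pyruvate, penicillin/streptomycin and amphotericin at 37 °C under 5% CO2. They were seeded at 20,000 per well and exposed to test agents or chlorambucil at 5 doses (0.01–10 μM) for 5 days, with DMSO as vehicle. Viable cells were counted by analyzer and expressed as % of vehicle. IC50s for both agents came from dose-response curves over three independent experiments.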

Data set [5] concerns MCF7. Description: Ratio of chlorambucil IC50 to compound IC50 for human MCF7 cells assessed as cell viability after 5 days by cell viability analyzer. The format is functional. The method, boiled down:
as §2

For data set [6], the system named is HeLa. The data set is described as follows: Ratio of chlorambucil IC50 to compound IC50 for human HeLa cells assessed as cell viability after 5 days by cell viability analyzer. It is filed as functional. The method, boiled down:
as §2

The values that follow come from ChEMBL document CHEMBL3616423, “Design and synthesis of novel hydroxyanthraquinone nitrogen mustard derivatives as potential anticancer agents via a bioisostere approach” (Eur J Med Chem, 2015).

Usually IC50 stands for the midpoint of a concentration-inhibition curve.

As for `CC(c1cc(O)c2c(c1O)C(=O)c1ccccc1C2=O)N(CCCl)CCCl` (stereo not given), the IC50 in data set [1] is 154 nM; in data set [2], 1000 nM.

With `O=C1c2ccccc2C(=O)c2c(O)c(CN(CCCl)CCCl)cc(O)c21`, the IC50 turned out to be 139 nM in data set [1] and 211 nM in data set [2].

For `CCC(c1cc(O)c2c(c1O)C(=O)c1ccccc1C2=O)N(CCCl)CCCl` (stereo not given), the IC50 came to 105 nM in data set [1] and 84.5 nM in data set [2].

For `CCCC(c1cc(O)c2c(c1O)C(=O)c1ccccc1C2=O)N(CCCl)CCCl` (stereo not given), the IC50 was found to be 152 nM in data set [1] and 61.9 nM in data set [2].

As for `CC(C)C(c1cc(O)c2c(c1O)C(=O)c1ccccc1C2=O)N(CCCl)CCCl` (stereo not given), the IC50 in data set [1] came out at 217 nM; in data set [2] it was 77.6 nM. The Activity result in data set [3] is given as “Toxic”.

Turning to `CC(C)CC(c1cc(O)c2c(c1O)C(=O)c1ccccc1C2=O)N(CCCl)CCCl` (stereo not given), the results for the IC50 in data set [1] and in data set [2] were 392 nM and 14.6 nM, respectively.

On to `O=C1c2ccccc2C(=O)c2c(O)c(C(Cc3ccccc3)N(CCCl)CCCl)cc(O)c21` (stereo not given), for which the figures for the IC50 in data set [1] and in data set [2] were 665 nM and 51.1 nM, respectively.

For the molecule `O=C1c2ccccc2C(=O)c2c(O)c(C(c3ccccc3)N(CCCl)CCCl)cc(O)c21` (stereo not given), the IC50 in data set [1] was 339 nM; in data set [2], 137 nM. Besides, the Activity entry in data set [3] was “Toxic”.

For the molecule `O=C1c2ccccc2C(=O)c2c(O)c(C(c3ccccc3F)N(CCCl)CCCl)cc(O)c21` (stereo not given), in data set [4], the “Ratio IC50” value came to 900. The IC50 in data set [1] worked out at 615 nM; in data set [2] it was 0.59 nM. For the same molecule, the Activity result in data set [3] is “Toxic”.

Consider `O=C1c2ccccc2C(=O)c2c(O)c(C(c3cccc(F)c3)N(CCCl)CCCl)cc(O)c21` (stereo not given), for which the IC50 was 166 nM in data set [1] and 59.6 nM in data set [2]. In data set [3], the Activity result is given as “Toxic”.

With `O=C1c2ccccc2C(=O)c2c(O)c(C(c3ccc(F)cc3)N(CCCl)CCCl)cc(O)c21` (stereo not given), the values for the IC50 in data set [1] and in data set [2] were 249 nM and 80.7 nM, respectively. Besides, the “Ratio IC50” value in data set [5] stood at 100. Also, the Activity entry in data set [3] was “Toxic”.

`O=C1c2ccccc2C(=O)c2c(O)c(C(c3ccc(Cl)cc3)N(CCCl)CCCl)cc(O)c21` (stereo not given): the IC50 in data set [1] was found to be 185 nM; in data set [2] it was 48 nM.

For the molecule `O=C1c2ccccc2C(=O)c2c(O)c(C(c3ccc(Br)cc3)N(CCCl)CCCl)cc(O)c21` (stereo not given), the IC50 was 262 nM in data set [1] and 299 nM in data set [2].

Take `COc1ccccc1C(c1cc(O)c2c(c1O)C(=O)c1ccccc1C2=O)N(CCCl)CCCl` (stereo not given): the IC50 amounted to 210 nM in data set [1] and 2.13 nM in data set [2]. Further, the Activity entry in data set [3] is reported as “Toxic”.

For the molecule `COc1cccc(C(c2cc(O)c3c(c2O)C(=O)c2ccccc2C3=O)N(CCCl)CCCl)c1` (stereo not given), the IC50 worked out at 210 nM in data set [1] and 91.2 nM in data set [2]. In addition, in data set [3], the Activity entry is given as “Toxic”.

Turning to `COc1ccc(C(c2cc(O)c3c(c2O)C(=O)c2ccccc2C3=O)N(CCCl)CCCl)cc1` (stereo not given), the values for the IC50 in data set [1] and in data set [2] were 457 nM and 12.9 nM, respectively. For the same molecule, the Activity entry in data set [3] is on record as “Toxic”.

With `Cc1ccc(C(c2cc(O)c3c(c2O)C(=O)c2ccccc2C3=O)N(CCCl)CCCl)cc1` (stereo not given), the values for the IC50 in data set [1] and in data set [2] were 93.8 nM and 22.5 nM, respectively. Also, the “Ratio IC50” value in data set [6] is 10.

For `Cc1ccc(C(c2cc(O)c3c(c2O)C(=O)c2ccccc2C3=O)N(CCCl)CCCl)cc1C` (stereo not given), the concentration for half-maximal inhibition (IC50) was 234 nM in data set [1] and 389 nM in data set [2]. In addition, the Activity result in data set [3] is “Toxic”.

For the molecule `O=C1c2cccc(O)c2C(=O)c2c1ccc(C(c1ccccc1)N(CCCl)CCCl)c2O` (stereo not given), the IC50 in data set [1] turned out to be 308 nM; in data set [2] it was 316 nM.

`COc1cc(C(c2ccccc2)N(CCCl)CCCl)c(O)c2c1C(=O)c1ccccc1C2=O` (stereo not given): the IC50 in data set [1] worked out at 480 nM; in data set [2], 278 nM. Also, the Activity result in data set [3] is “Toxic”.

With `O=C(O)CCCc1ccc(N(CCCl)CCCl)cc1` [CHLORAMBUCIL], the IC50 in data set [1] worked out at 943 nM; in data set [2], 520 nM.
